These results are taken from BindingDB's records for doi:10.1021/jm960868t (Organix, 1997).

This experiment has as its target Sodium-dependent dopamine transporter (Macaca fascicularis, UniProt Q9GJT6). The experiment can be described thus: Inhibition of [3H]WIN-35428 binding to dopamine transporter using of Cynomolgus monkey caudate-putamen. A digest of the protocol:
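Caudate-putamen membranes (washed in 50 mM Tris-HCl pH 7.4, 3800g spins) incubated at 4 mg original wet tissue/mL with 0.3 nM [3H]WIN35,428 and 7–14 competitor concentrations in 50 mM Tris-HCl/100 mM NaCl pH 7.4, 2 h at 0–4 °C. Filtered on BSA-soaked GF/B filters, scintillation counting. Nonspecific binding defined with 30 μM (–)-cocaine. IC50 computed by EBDA; independent experiments in triplicate.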

pIC50: −log10 of the molar value.

Sequence of Sodium-dependent dopamine transporter (Q9GJT6 whole entry): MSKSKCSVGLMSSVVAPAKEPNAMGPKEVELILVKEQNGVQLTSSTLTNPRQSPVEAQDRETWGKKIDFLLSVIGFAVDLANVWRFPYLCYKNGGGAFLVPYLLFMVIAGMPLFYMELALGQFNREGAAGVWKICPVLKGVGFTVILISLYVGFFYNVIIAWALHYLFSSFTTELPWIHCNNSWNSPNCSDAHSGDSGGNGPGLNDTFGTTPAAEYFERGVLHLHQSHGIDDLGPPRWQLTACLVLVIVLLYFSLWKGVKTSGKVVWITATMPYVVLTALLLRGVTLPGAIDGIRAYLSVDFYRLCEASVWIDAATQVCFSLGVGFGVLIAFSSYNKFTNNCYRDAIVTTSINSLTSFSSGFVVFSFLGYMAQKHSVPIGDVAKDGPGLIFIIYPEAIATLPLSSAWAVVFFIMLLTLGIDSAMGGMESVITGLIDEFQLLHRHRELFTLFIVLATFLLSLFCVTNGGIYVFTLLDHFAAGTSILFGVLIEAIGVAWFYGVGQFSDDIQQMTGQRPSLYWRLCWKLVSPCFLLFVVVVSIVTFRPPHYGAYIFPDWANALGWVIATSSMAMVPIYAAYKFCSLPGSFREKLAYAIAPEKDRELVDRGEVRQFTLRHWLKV

In the case of `COC(=O)C1C(c2ccc(Cl)c(Cl)c2)CC2CCC1N2CCC[N+]12CC[S][Re]13(=[O])[S]CC[N]3C(=O)C2` (stereo not drawn) [[N-[2-[(3'-N'-Propyl-3''beta-(3,4-dichlorophenyl)tropane-2''beta-carboxylic acid methyl ester)(2-mercaptoethyl)amino]acetyl]-2-aminoethanethiolato]rhenium(V) oxide], the pIC50 (as a rule, the negative decadic logarithm of the IC50, by convention in mol/L) is 7.43.

As to `COC(=O)[C@@H]1C2CCC(C[C@@H]1OC(c1ccc(F)cc1)c1ccc(F)cc1)N2CCCN1CC[S][Re]2(=[O])[S]CC[N]2C(=O)C1` (some centres not stated), the pIC50 was 6.46.
